Bioassay records deposited in PubChem by Johns Hopkins Ion Channel Center.
Shown are actives, neighbours in structure and some others; about 2.3% of the full set was active somewhere.
TRPC6 inhibitor – mouse TRPC6 channel inhibitors, primary screen, cell-based, HEK293, membrane potential dye; Short transient receptor potential channel 6 (Mus musculus), Q61143; ACh-evoked depolarization; hits give low values; B-score at 10 µM; 1.1% of 310,000 active; AID 2553, 2010;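 active = B-score under library mean minus 3 SD, initial fluorescence not abnormally high, positive integrated signal ratio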;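 also: B-score derived from integrated fluorescence ratio over the kinetic read; more negative B-score means stronger inhibition of depolarization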
TRPC6 act – mouse TRPC6 channel activators, primary screen, cell-based, HEK293, membrane potential dye; Short transient receptor potential channel 6 (Mus musculus), Q61143; HEK293-TRPC6 membrane potential dye fluorescence; hits give high values; B-score at 10 µM; 0.13% of 310,000 active; AID 2550, 2010;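 active = B-score of the integrated fluorescence ratio above library mean plus 3 SD, and starting fluorescence ratio within library mean plus 5 SD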;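 also: higher score means more depolarization so channel activation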
TRPC4 agonist – activators of mouse TRPC4 channel, primary screen, Fluo4 calcium, HEK293 TRPC4beta/mu-opioid cells; Short transient receptor potential channel 4 (Mus musculus), Q9QUQ5; Fluo4 calcium fluorescence; hits give high values; B-score at 10 µM; 0.49% of 310,000 active; AID 2237, 2010;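 active = B-score above 5 SD of library B-scores, and initial fluorescence ratio not above library mean plus 5 SD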;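 also: positive B-score marks a calcium rise read as TRPC4 activation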
Target sequence (Q9QUQ5 whole entry, looked up): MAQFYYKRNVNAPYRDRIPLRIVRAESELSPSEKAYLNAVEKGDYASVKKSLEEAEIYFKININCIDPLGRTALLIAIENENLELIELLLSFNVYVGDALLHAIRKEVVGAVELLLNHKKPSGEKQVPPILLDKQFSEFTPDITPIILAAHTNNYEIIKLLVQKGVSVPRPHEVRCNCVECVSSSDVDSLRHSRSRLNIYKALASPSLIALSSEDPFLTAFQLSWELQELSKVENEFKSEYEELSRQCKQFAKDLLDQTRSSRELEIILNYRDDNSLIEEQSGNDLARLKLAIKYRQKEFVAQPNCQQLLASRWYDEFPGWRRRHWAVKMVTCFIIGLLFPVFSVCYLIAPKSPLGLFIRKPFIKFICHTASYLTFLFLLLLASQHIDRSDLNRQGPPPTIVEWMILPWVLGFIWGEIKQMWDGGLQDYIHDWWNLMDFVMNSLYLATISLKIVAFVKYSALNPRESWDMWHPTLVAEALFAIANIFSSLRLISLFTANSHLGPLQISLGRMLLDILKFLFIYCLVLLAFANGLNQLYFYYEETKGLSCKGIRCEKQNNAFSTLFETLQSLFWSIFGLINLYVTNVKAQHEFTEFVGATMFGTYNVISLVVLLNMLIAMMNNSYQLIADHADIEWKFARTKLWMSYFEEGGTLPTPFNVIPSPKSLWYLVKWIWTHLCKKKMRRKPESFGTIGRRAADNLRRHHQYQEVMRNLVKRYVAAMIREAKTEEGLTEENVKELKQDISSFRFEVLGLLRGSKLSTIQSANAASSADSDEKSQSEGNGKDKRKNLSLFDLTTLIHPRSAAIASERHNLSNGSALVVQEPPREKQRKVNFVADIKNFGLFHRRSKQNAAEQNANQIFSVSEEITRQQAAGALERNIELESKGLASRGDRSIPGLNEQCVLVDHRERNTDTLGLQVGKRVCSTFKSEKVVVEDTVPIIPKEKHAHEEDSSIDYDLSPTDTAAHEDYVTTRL
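Test system: HEK293 cells stably co-expressing mouse TRPC4beta and mu-opioid receptor | Schedule: Fluo4 dye loading 45 min at room temperature, 110 s recording | Measured by: Kinetic Fluo4 calcium fluorescence, 5 s baseline at 1 Hz | Evaluation: B score of integrated ratio | Controls: Buffer (low) and maximal DAMGO (high)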
TRPC4 block – inhibitors of mouse TRPC4 channel, primary screen, Fluo4 calcium, HEK293 TRPC4beta/mu-opioid cells; Short transient receptor potential channel 4 (Mus musculus), Q9QUQ5; DAMGO-evoked Fluo4 calcium flux; hits give low values; B-score at 10 µM; 0.39% of 300,000 active;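 active = B-score over 3 SD under the library average, no early fluorescence shift, positive overall ratio signal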
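material = TRPC4beta/mu-opioid receptor HEK293 cell line | probe or stimulus = sequential submaximal and maximal DAMGO stimulation | compound dosing = one concentration per compound | measured by = Fluo4 Ca2+ flux fluorescence | evaluation = integrated fluorescence ratio relative to baseline, converted to per-well B score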
TRPC4 PAM – positive allosteric modulators of TRPC4, primary screen, cell-based, mouse TRPC4beta, HEK293 mu-opioid, Fluo-4 calcium; Short transient receptor potential channel 4 (Mus musculus), Q9QUQ5; DAMGO EC20, Fluo-4 Ca2+ flux; hits give high values; B-score at 10 µM; 0.42% of 310,000 active;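 active = B-score of calcium response area above 5 SD of library B-scores, with initial fluorescence ratio within 5 SD of library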;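 also: B-score of integrated fluorescence ratio over time as area under calcium response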
* hit, by the source's call.

How did CN(C)S(=O)(=O)c1cccc(COC(=O)c2ccc(Cl)cc2O)c1 do in these assays?
TRPC6 inhibitor: inactive; TRPC6 act: inactive; TRPC4 agonist: inactive; TRPC4 block: inactive; TRPC4 PAM: 17*

How did CCOc1ccc(NC(=S)N2CCC(NC(=O)C3CCCCC3)CC2)cc1 do in these assays?
TRPC6 inhibitor: inactive; TRPC6 act: inactive; TRPC4 agonist: inactive; TRPC4 block: inactive; TRPC4 PAM: inactive

How did O=C(Nc1cccc(Cl)c1)c1cnn2cccnc12 do in these assays?
TRPC6 inhibitor: inactive; TRPC6 act: inactive; TRPC4 agonist: inactive; TRPC4 PAM: 34*

Results for CCn1c(=O)n(CC(=O)NCC2CCCO2)c(=O)c2c3c(sc21)COC(C)(C)C3 (stereo not given) ?
TRPC6 inhibitor: inactive; TRPC6 act: inactive; TRPC4 agonist: inactive; TRPC4 block: inactive; TRPC4 PAM: inactive

What do the screens show for `CC(=O)O[C@@H]1[C@@H](OC(C)=O)[C@H](n2ccc3cc([N+](=O)[O-])ccc32)OC[C@@H]1OC(C)=O`?
TRPC6 inhibitor: inactive; TRPC6 act: inactive; TRPC4 agonist: inactive; TRPC4 block: inactive; TRPC4 PAM: inactive

Results for O=[N+]([O-])c1cc(-c2ccc(/C=N/n3cnnc3)o2)ccc1Cl ?
TRPC6 inhibitor: -13.1*; TRPC6 act: inactive; TRPC4 agonist: inactive; TRPC4 block: inactive; TRPC4 PAM: inactive

What do the screens show for `Cc1ccc(C)c(-c2csc(N)c2C(=O)OC(C)C)c1`?
TRPC6 inhibitor: inactive; TRPC6 act: inactive; TRPC4 agonist: inactive; TRPC4 block: inactive; TRPC4 PAM: inactive

Results for Cc1cccc(NC(=O)CCc2nnc3ccc(N4CCC(C)CC4)nn23)n1 ?
TRPC6 inhibitor: inactive; TRPC6 act: inactive; TRPC4 agonist: inactive; TRPC4 block: inactive; TRPC4 PAM: inactive

What do the screens show for `CCc1cccc(CC)c1NC(=O)CSc1nnc(C2CC2)n1C`?
TRPC6 inhibitor: inactive; TRPC6 act: inactive; TRPC4 agonist: inactive; TRPC4 block: inactive; TRPC4 PAM: inactive

What do the screens show for `CN(C)c1ccc(C(CNC(=O)Cc2cccc3ccccc23)N(C)C)cc1` (stereo not given)?
TRPC6 inhibitor: inactive; TRPC6 act: inactive; TRPC4 agonist: 77*; TRPC4 block: inactive; TRPC4 PAM: inactive

What do the screens show for `CC1CCN(CCCCOc2ccccc2-c2ccccc2)CC1`?
TRPC6 inhibitor: inactive; TRPC6 act: inactive; TRPC4 agonist: inactive; TRPC4 block: inactive; TRPC4 PAM: inactive

Results for O=C1CC(c2cccc([N+](=O)[O-])c2)c2ccc3ccccc3c2N1 (stereo not given) ?
TRPC6 inhibitor: inactive; TRPC6 act: inactive; TRPC4 agonist: inactive; TRPC4 block: inactive; TRPC4 PAM: 11*

How did COc1ccc(F)cc1S(=O)(=O)Nc1cc2c3c(c1)CCC(=O)N3CCC2 do in these assays?
TRPC6 inhibitor: inactive; TRPC6 act: inactive; TRPC4 agonist: inactive; TRPC4 block: inactive; TRPC4 PAM: inactive

Results for CCc1nnc(NC(=O)c2nc3nc(C)cc(C)n3n2)s1 ?
TRPC6 inhibitor: -5.51*; TRPC6 act: inactive; TRPC4 agonist: inactive; TRPC4 block: inactive; TRPC4 PAM: inactive

Results for O=C(CN1CCCCC1)N=Nc1c(O)[nH]c2ccccc12 ?
TRPC6 inhibitor: inactive; TRPC6 act: inactive; TRPC4 agonist: inactive; TRPC4 block: -8*; TRPC4 PAM: inactive

What do the screens show for `COc1ccc(-c2noc(CN(C)C(=O)c3ccoc3C)n2)cc1`?
TRPC6 inhibitor: inactive; TRPC6 act: inactive; TRPC4 agonist: inactive; TRPC4 block: inactive; TRPC4 PAM: inactive

What do the screens show for `Cc1cccc2cc(-c3nc4ccc(C(=O)O)cc4[nH]3)c(=O)oc12`?
TRPC6 inhibitor: inactive; TRPC6 act: inactive; TRPC4 agonist: inactive; TRPC4 block: inactive; TRPC4 PAM: inactive

What do the screens show for `CN(C)N(Cc1ccccc1)C(=O)C(O)(c1ccccc1)c1ccccc1`?
TRPC6 inhibitor: inactive; TRPC6 act: inactive; TRPC4 agonist: inactive; TRPC4 block: inactive; TRPC4 PAM: inactive

What do the screens show for `O=c1cc2c(nn1Cc1ccc(F)cc1)-c1ccccc1CC2`?
TRPC6 inhibitor: inactive; TRPC6 act: inactive; TRPC4 agonist: inactive; TRPC4 block: -7*; TRPC4 PAM: 11*

What do the screens show for `COc1cccc(Nc2ccc([N+](=O)[O-])c3nonc23)c1`?
TRPC6 inhibitor: inactive; TRPC6 act: inactive; TRPC4 agonist: inactive; TRPC4 block: inactive; TRPC4 PAM: inactive

What do the screens show for `Oc1ccc(-c2nc3ccccc3nc2-c2ccccc2)cc1`?
TRPC6 inhibitor: inactive; TRPC6 act: inactive; TRPC4 agonist: inactive; TRPC4 block: inactive; TRPC4 PAM: inactive

How did Clc1ccc2c(c1)-c1nnc(Br)n1-c1ccccc1S2 do in these assays?
TRPC6 inhibitor: inactive; TRPC6 act: inactive; TRPC4 agonist: inactive; TRPC4 block: -6*; TRPC4 PAM: inactive

Results for Cn1c(SCc2cccc(C#N)c2)nc2ccccc2c1=O ?
TRPC6 inhibitor: inactive; TRPC6 act: inactive; TRPC4 agonist: inactive; TRPC4 block: inactive; TRPC4 PAM: inactive

Results for CCn1cc(CN2CCCC(C(=O)Nc3ccc(-c4nc5ccccc5[nH]4)cc3)C2)c(C)n1 (stereo not given) ?
TRPC6 inhibitor: inactive; TRPC6 act: inactive; TRPC4 agonist: 206*; TRPC4 block: inactive; TRPC4 PAM: inactive

What do the screens show for `CN(C)CCOC(=O)c1cccc(Br)c1`?
TRPC6 inhibitor: inactive; TRPC6 act: inactive; TRPC4 agonist: 44*; TRPC4 block: inactive; TRPC4 PAM: 10*

Results for O=S(=O)(c1ccccc1)N1CCN(c2ccnc3cc(Cl)ccc23)CC1 ?
TRPC6 inhibitor: inactive; TRPC6 act: inactive; TRPC4 agonist: inactive; TRPC4 block: inactive; TRPC4 PAM: 13*

How did CCCCN(CC)S(=O)(=O)c1ccc(C(=O)Nc2nnc(-c3cccs3)o2)cc1 do in these assays?
TRPC6 inhibitor: inactive; TRPC6 act: inactive; TRPC4 agonist: 67*; TRPC4 block: inactive; TRPC4 PAM: inactive

Results for Cc1ccc(N=CC2=C(O)CC(C)(C)CC2=O)nc1 ?
TRPC6 inhibitor: inactive; TRPC6 act: inactive; TRPC4 agonist: inactive; TRPC4 block: inactive; TRPC4 PAM: inactive
